Assay results as given in ChEMBL document CHEMBL2176909, “Kaurenoic acid from Sphagneticola trilobata Inhibits Inflammatory Pain: effect on cytokine production and activation of the NO-cyclic GMP-protein kinase G-ATP-sensitive potassium channel signaling pathway” (J Nat Prod, 2012).
Activity calls are given as the source filed them.

Key:
Mus musculus [1] = assay: Antihyperalgesic activity in carrageenan-induced mechanical hyperalgesia Swiss mouse model assessed as paw withdrawal latency at 3 mg/kg, po administered 30 mins prior to challenge measured after 1 to 3 hrs post stimulus by electronic pressure-meter test; assay type: functional, organism-based; design: dose 3 mg/kg
How it was run: (§1)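 Male Swiss mice dosed po (1–10 mg/kg, 2% DMSO in saline) 30 min before intraplantar carrageenin (100 μg/paw). Control indomethacin 5 mg/kg ip given 40 min before. Electronic pressure-meter readings at 1, 3 and 5 h, mean of three. Δ withdrawal threshold (g) is the post-stimulus reading minus zero-time. n = 5.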

Mus musculus [2] = assay: Antinociceptive activity in Swiss mouse assessed as inhibition of acetic acid-induced writhing at 3 to 30 mg/kg, ip administered 30 mins prior to acetic acid challenge; assay type: functional, organism-based
How it was run: (§2)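 Mice dosed ip or po (3–30 mg/kg, 2% DMSO in saline) 30 min before ip acetic acid (0.8% v/v, 10 mL/kg). Indomethacin 5 mg/kg ip given 40 min before. Cumulative writhing score over 20 min. n = 6.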

Mus musculus [3] = assay: Antihyperalgesic activity in carrageenan-induced mechanical hyperalgesia Swiss mouse model assessed as paw withdrawal latency at 10 mg/kg, po administered 30 mins prior to challenge measured after 1 to 5 hrs post challenge by electronic pressure-meter test in presence of 30 mg/kg L-NAME; assay type: functional, organism-based
How it was run: (§3)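 Swiss mice given L-NAME (10–90 mg/kg ip) 60 min before 10 mg/kg po. Intraplantar carrageenin (100 μg/paw) 30 min later. Mechanical threshold by electronic pressure-meter at 5 h, reported as Δ withdrawal threshold (g). n = 5.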

Mus musculus [4] = assay: Antihyperalgesic activity against thermal hyperalgesia in Swiss mouse assessed as increase in thermal nociceptive threshold at 10 mg/kg, po after 1.5 to 5.5 hrs by hot plate test; assay type: functional, organism-based; design: dose 10 mg/kg
How it was run: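 Male Swiss mice (25–30 g), 10 mg/kg po. Hot plate at 55 °C inside a glass cylinder. Two baseline latencies taken ≥10 min apart, then latency read at 1.5, 3.5 and 5.5 h after dosing. Endpoint is jumping or paw licking, with a 30 s cutoff.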

Mus musculus [5] = assay: Antihyperalgesic activity in complete Freund's adjuvant-induced Swiss mouse pain model assessed as paw withdrawal latency at 10 mg/kg, po starting 1 hr post challenge for 7 days measured after 2 to 7 days by electronic pressure-meter test; assay type: functional, organism-based; design: dose 10 mg/kg
How it was run: (§4)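 Male Swiss mice injected intraplantar with CFA (10 μL/paw). Dosing is daily from 1 h after CFA for 7 days, either 10 mg/kg po or indomethacin 5 mg/kg ip. Electronic pressure-meter Δ withdrawal threshold (g) measured every 24 h. n = 6.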

Mus musculus [6] = assay: Gastrointestinal toxicity in Swiss mouse assessed as increase in stomach MPO activity at 10 mg/kg, po for 7 days measured over 7 days relative to vehicle-treated control; assay type: organism-based; design: dose 10 mg/kg, route oral; settings: in vivo, 168 h
How it was run: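 Mice dosed po daily for 7 days: vehicle (2% DMSO/saline or Tris/HCl pH 8.0), 10 mg/kg, or indomethacin 2.5 mg/kg. Stomach is homogenized in 50 mM phosphate buffer pH 6.0 with 0.5% HTAB. Supernatant is reacted with o-dianisidine/H2O2 and read at 450 nm. Results expressed as neutrophils ×10^4/mg tissue from a neutrophil standard curve. n = 8.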

Mus musculus [7] = assay: Antiinflammatory activity in Swiss mouse model assessed as inhibition of carrageenan-induced TNFalpha production in cutaneous plantar tissue at 10 mg/kg, po administered 30 mins prior to challenge measured 3 hrs post challenge by ELISA; assay type: functional, organism-based; design: dose 10 mg/kg
How it was run: (§5)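 Swiss mice given 10 mg/kg po 30 min before intraplantar carrageenin (100 μg/paw). At 3 h, plantar skin is removed under terminal anesthesia and homogenized in buffer with protease inhibitors. IL-1β and TNF-α measured by ELISA, as pg/paw. Saline-injected paws serve as controls. n = 5.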

Mus musculus [8] = assay: Antinociceptive activity in Swiss mouse assessed as inhibition of PBQ-induced writhing at 10 mg/kg, po administered 30 mins prior to PBQ challenge; assay type: functional, organism-based; design: dose 10 mg/kg
How it was run: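 Swiss mice dosed po (10 mg/kg) 30 min before ip PBQ (1890 μg/kg in 2% DMSO/saline). Indomethacin 5 mg/kg ip given 40 min before. Cumulative writhing score over 20 min. n = 6.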

Mus musculus [9] = assay: Antihyperalgesic activity in po dosed carrageenan-induced mechanical hyperalgesia Swiss mouse model assessed as paw withdrawal latency administered 30 mins prior to challenge by electronic pressure-meter test; assay type: functional, organism-based; how it was run: as §1
Mus musculus [10] = assay: Antihyperalgesic activity in carrageenan-induced mechanical hyperalgesia Swiss mouse model assessed as paw withdrawal latency at 10 mg/kg, po administered 30 mins prior to challenge measured after 1 to 5 hrs post challenge by electronic pressure-meter test in presence of PKG inhibitor KT5823; assay type: functional, organism-based; design: dose 10 mg/kg
How it was run: (§6)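 Pretreatment ip: ODQ 0.3 mg/kg in 2% DMSO/saline at 30 min, KT5823 0.5 μg/mouse in 2% DMSO/saline at 5 min, or glybenclamide 0.3 mg/kg in 5% Tween 80/saline at 45 min. Each is followed by 10 mg/kg po, then intraplantar carrageenin (100 μg/paw) 30 min later. Pressure-meter Δ threshold (g) at 1, 3 and 5 h. n = 5.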

Mus musculus [11] = assay: Antinociceptive activity in po dosed Swiss mouse assessed as inhibition of acetic acid-induced writhing administered 30 mins prior to acetic acid challenge; assay type: functional, organism-based; how it was run: as §2
Mus musculus [12] = assay: Antinociceptive activity against formalin-induced pain in Swiss mouse assessed as inhibition of paw licking at 10 mg/kg, po administered 30 mins prior to formalin challenge; assay type: functional, organism-based; design: dose 10 mg/kg
How it was run: (§7)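 Swiss mice dosed 10 mg/kg po 30 min before intraplantar formalin (25 μL of 1.5% in saline). Flinches and licking time counted over 0–30 min in 5-min bins and reported as 0–15 and 15–30 min phases. n = 6.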

Mus musculus [13] = assay: Antihyperalgesic activity in carrageenan-induced mechanical hyperalgesia Swiss mouse model assessed as paw withdrawal latency at 1 mg/kg, po administered 30 mins prior to challenge by electronic pressure-meter test; assay type: functional, organism-based; design: dose 1 mg/kg; how it was run: as §1
Mus musculus [14] = assay: Antiinflammatory activity in complete Freund's adjuvant-induced Swiss mouse pain model assessed as inhibition of paw licking at 10 mg/kg, po administered 30 mins prior to challenge; assay type: functional, organism-based; design: dose 10 mg/kg
How it was run: (§8)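 10 mg/kg po (or vehicle) given 30 min before intraplantar CFA (10 μL/paw) in Swiss mice. Paw flinches and licking time counted over 30 min as cumulative totals. n = 6.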

Mus musculus [15] = assay: Antihyperalgesic activity in carrageenan-induced mechanical hyperalgesia Swiss mouse model assessed as paw withdrawal latency at 10 mg/kg, po administered 30 mins prior to challenge measured after 1 to 5 hrs post challenge by electronic pressure-meter test in presence of soluble […] inhibitor ODQ; assay type: functional, organism-based; design: dose 10 mg/kg; how it was run: as §6
Mus musculus [16] = assay: Antihyperalgesic activity in carrageenan-induced mechanical hyperalgesia Swiss mouse model assessed as paw withdrawal latency at 10 mg/kg, po administered 30 mins prior to challenge measured after 1 to 5 hrs post challenge by electronic pressure-meter test in presence of 90 mg/kg L-NAME; assay type: functional, organism-based; how it was run: as §3
Mus musculus [17] = assay: Toxicity in Swiss mouse assessed as effect on muscle-relaxing effect at 10 mg/kg, po after 1.5 to 5.5 hrs by roto-rod test; assay type: organism-based; design: dose 10 mg/kg, route oral; settings: in vivo
How it was run: (§9)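 Rota-rod turning at 22 rpm. Mice are pre-selected 24 h earlier by staying on for two 120 s periods. Dosing is vehicle (20% Tween 80/saline) or 10 mg/kg po, with testing at 1.5, 3.5 and 5.5 h and a 120 s cutoff. n = 6.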

Mus musculus [18] = assay: Antiinflammatory activity in complete Freund's adjuvant-induced Swiss mouse pain model assessed as inhibition of paw flinching at 10 mg/kg, po administered 30 mins prior to challenge; assay type: functional, organism-based; design: dose 10 mg/kg; how it was run: as §8
Mus musculus [19] = assay: Antihyperalgesic activity in carrageenan-induced mechanical hyperalgesia Swiss mouse model assessed as paw withdrawal latency at 10 mg/kg, po administered 30 mins prior to challenge measured after 1 to 5 hrs post challenge by electronic pressure-meter test; assay type: functional, organism-based; design: dose 10 mg/kg; how it was run: as §1
Mus musculus [20] = assay: Antiinflammatory activity in Swiss mouse model assessed as inhibition of carrageenan-induced IL-1beta production in cutaneous plantar tissue at 10 mg/kg, po administered 30 mins prior to challenge measured 3 hrs post challenge by ELISA; assay type: functional, organism-based; design: dose 10 mg/kg; how it was run: as §5
Mus musculus [21] = assay: Antihyperalgesic activity in carrageenan-induced mechanical hyperalgesia Swiss mouse model assessed as paw withdrawal latency at 10 mg/kg, po administered 30 mins prior to challenge measured after 1 to 5 hrs post stimulus by electronic pressure-meter test; assay type: functional, organism-based; design: dose 10 mg/kg; how it was run: as §1
Mus musculus [22] = assay: Hepatotoxicity in Swiss mouse assessed as change in plasma AST level at 10 mg/kg, po for 7 days measured over 7 days relative to vehicle-treated control; assay type: toxicity, organism-based; design: dose 10 mg/kg, route oral; settings: in vivo, 168 h
How it was run: (§10)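 Mice dosed po daily for 7 days: vehicle (2% DMSO/saline or Tris/HCl pH 8.0), 10 mg/kg, or indomethacin 2.5 mg/kg. Heparinized blood is drawn under terminal anesthesia, and plasma AST and ALT are measured with a diagnostic kit. n = 8.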

Mus musculus [23] = assay: Toxicity in Swiss mouse assessed as sedative effect at 10 mg/kg, po after 1.5 to 5.5 hrs by roto-rod test; assay type: organism-based; design: dose 10 mg/kg, route oral; settings: in vivo; how it was run: as §9
Mus musculus [24] = assay: Antinociceptive activity against formalin-induced pain in Swiss mouse assessed as inhibition of paw flinching at 10 mg/kg, po administered 30 mins prior to formalin challenge; assay type: functional, organism-based; design: dose 10 mg/kg; how it was run: as §7
Mus musculus [25] = assay: Antihyperalgesic activity in PGE2-induced mechanical hyperalgesia Swiss mouse model assessed as paw withdrawal latency at 10 mg/kg, po administered 30 mins prior to challenge measured at 3 hrs post compound treatment by electronic pressure-meter test; assay type: functional, organism-based; design: dose 10 mg/kg
How it was run: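 Male Swiss mice given 10 mg/kg po (vehicle 2% DMSO in saline) 30 min before intraplantar PGE2 (100 ng/paw). Electronic pressure-meter test 3 h after stimulus, each value the mean of three readings. Result is Δ withdrawal threshold (g), zero-time mean subtracted. n = 5.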

Mus musculus [26] = assay: Antihyperalgesic activity in complete Freund's adjuvant-induced Swiss mouse pain model assessed as paw withdrawal latency at 10 mg/kg, po starting 1 hr post challenge for 7 days measured on day 1 post challenge by electronic pressure-meter test; assay type: functional, organism-based; design: dose 10 mg/kg; how it was run: as §4
Mus musculus [27] = assay: Antihyperalgesic activity in carrageenan-induced mechanical hyperalgesia Swiss mouse model assessed as paw withdrawal latency at 10 mg/kg, po administered 30 mins prior to challenge measured after 1 to 5 hrs post challenge by electronic pressure-meter test in presence of glibenclamide; assay type: functional, organism-based; design: dose 10 mg/kg; how it was run: as §6
Mus musculus [28] = assay: Hepatotoxicity in Swiss mouse assessed as change in plasma ALT level at 10 mg/kg, po for 7 days measured over 7 days relative to vehicle-treated control; assay type: toxicity, organism-based; design: dose 10 mg/kg, route oral; settings: in vivo, 168 h; how it was run: as §10
Mus musculus [29] = assay: Antihyperalgesic activity in carrageenan-induced mechanical hyperalgesia Swiss mouse model assessed as paw withdrawal latency at 10 mg/kg, po administered 30 mins prior to challenge measured after 1 to 5 hrs post challenge by electronic pressure-meter test in presence of 10 mg/kg L-NAME; assay type: functional, organism-based; how it was run: as §3

## C=C1C[C@@]23CC[C@H]4[C@@](C)(CCC[C@@]4(C)C(=O)O)[C@@H]2CC[C@@H]1C3 [KAURENOIC ACID]
Mus musculus [1]
  Activity: Active
Mus musculus [2]
  inhibition: Active
Mus musculus [3]
  Activity: inactive
Mus musculus [4]
  Activity: inactive
Mus musculus [5]
  Activity: Active
Mus musculus [6]
  Activity: Non-toxic
Mus musculus [7]
  inhibition: Active
Mus musculus [8]
  inhibition: Active
Mus musculus [9]
  Activity: Dose-dependent effect
Mus musculus [10]
  Activity: inactive
Mus musculus [11]
  inhibition: Dose-dependent effect
Mus musculus [12]
  inhibition: Active
Mus musculus [13]
  Activity: inactive
Mus musculus [14]
  inhibition: Active
Mus musculus [15]
  Activity: inactive
Mus musculus [16]
  Activity: inactive
Mus musculus [17]
  Activity: Non-toxic
Mus musculus [18]
  inhibition: Active
Mus musculus [19]
  Activity: Active
Mus musculus [20]
  inhibition: Active
Mus musculus [21]
  Activity: Active
Mus musculus [22]
  Activity: Non-toxic
Mus musculus [23]
  Activity: Non-toxic
Mus musculus [24]
  inhibition: Active
Mus musculus [25]
  Activity: Active
Mus musculus [26]
  Activity: inactive
Mus musculus [27]
  Activity: inactive
Mus musculus [28]
  Activity: Non-toxic
Mus musculus [29]
  Activity: Active
